For orientation: Kp means tissue or fluid exposure divided by exposure in the circulation. As usually defined, the Cmax is the peak of the concentration-time curve. In general, IC50 refers to the concentration that gives 50% inhibition. The EC50 is the concentration giving half of the maximal effect.

Here are results for eight compounds from paper PMC7253076 (Cell chemical biology, 2019).

Values joined by “and” are separate entries in the source; they are usually repeats but may differ in a detail not shown here. Identical values can stand only once. Bounds are passed on as bounds.

For series [1] the following is noted: ref Tang et al., 2012; cited from earlier work.
Series [2] relates to mouse stem cell-derived motor neurons. The following applies: CPA-treated; ref Thams et al., 2019; cited from earlier work.
Series [3] relates to motor neurons differentiated from human induced pluripotent stem cells derived from a healthy patient. Briefly: Motor neuron CPA survival assay, healthy-patient iPSC-derived motor neurons. It is filed as cell-based. Particulars: CPA-treated healthy human motor neurons, 72 h.
Series [4] concerns human stem-cell-derived motor neurons carrying the ALS-causing SOD1^A4V mutation. Briefly: Motor neuron CPA survival assay, SOD1^A4V ALS motor neurons.
In series [5] the test system is kinases assayed in cell-free conditions. Briefly: Kinase selectivity score from published cell-free panels. The format is biochemical.
Series [6] has as its system HIV-mediated microgliosis in the brain. Particulars: mice, ref Marker et al. (2013), cited from earlier work.
A short description of series [7]: In vivo pharmacokinetics, IP injection or oral gavage. Details: species or system mouse. The following applies: for Brain AUC / Brain mean Cmax / Kp at 3 h / Cmax: mouse; for Brain AUC / Brain mean Cmax: ± SEM; for Kp at 3 h / Cmax: male, B6SJLF1/J; for Kp at 3 h: brain and plasma; for Cmax: plasma. The essentials:
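Dosing solution: DMSO stock diluted to 2 mg/mL in 40% PEG-400 plus 55% of a 20% hydroxypropyl-β-cyclodextrin solution. Given at 10 mg/kg IP or by oral gavage to 8-week-old male wild-type B6SJLF1/J mice, n = 3 per route per time point. At 15 min, 3, 8 or 24 h: trunk blood (EDTA 50 mM final, plasma) and fresh brain taken. Analysed by LC-MS against calibration curves; means ± SEM.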

Series [8] has as its target HGK (Homo sapiens, UniProt O95819). As to the kind of experiment: Cell-free radiolabeled ATP kinase assay. It is filed as biochemical. The method in brief:
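Recombinant HGK and substrate with test compound in radiometric HotSpot assay at 25°C: ATP plus 33P-ATP at 10 μM final, 120 min, then spotted on P81 filter paper and washed. IC50 from 10 concentrations, 0.0002–0.1 μM in 2-fold steps. Otherwise single concentrations were used; the 371-kinase panel was run at 0.1 μM. Activity is % remaining versus DMSO alone.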

In series [9] the test system is HGK. The following applies: 1 μM; ref Goodfellow et al., 2013; cited from earlier work.
For series [10] the following is noted: ref Goodfellow et al. (2013); cited from earlier work.
Series [11] deals with TNFα release in LPS-stimulated mouse N9 microglial cells. As to the kind of experiment: TNFα ELISA in LPS-stimulated N9 microglia. The format is cell-based. The following applies: for EC50: Mus musculus, N9, 24 h, read-out: EC50 for decrease of TNFα secretion. The method in brief: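 N9 mouse microglia were plated at 8000 cells/well on gelatin in DMEM/10% FBS. At 24 h, cells were treated with LPS (E. coli O111:B4) plus test compound at stated concentrations. 24 h later, medium TNFα was measured by ELISA (A450, 540 nm correction). Viability of remaining cells was checked by AlamarBlue, 4 h at 37°C. n = 2 wells; means ± SEM.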
Background: ELISA stands for enzyme-linked immunosorbent assay.

In a further series the target is MLK3 (Homo sapiens, UniProt Q16584). As to the kind of experiment: Cell-free radiolabeled ATP kinase assay. Particulars: for activity at MLK3: single concentration, cell-free. The format is biochemical.
In the next series the test system is JNK pathway. As to the kind of experiment: Western blots of JNK pathway in CPA-treated motor neurons. The format is cell-based, mouse. The following applies: western blot. The essentials: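 Day-6 embryoid bodies from mouse ES cells (HB9::GFP reporter, human SOD1 transgene; RA 1 μM + SAG 0.5 μM) were given CPA 10 μM plus test compound 0.5 μM for 4 h, then lysed in HEPES/Triton/SDS buffer. Immunoblots used phospho-JNK (Thr183/Tyr185), phospho-c-Jun (Ser63), phospho-MKK4 (Ser257), total proteins and cleaved caspase 3 at 1:1000, with GAPDH at 1:3000. Signals normalised to GAPDH, phospho to total, and expressed as % of CPA; n = 2 differentiations; unpaired two-tailed t-tests.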
Background: Immunoblotting shows a protein as a band on a membrane.

The next series has as its target MLK1 (Homo sapiens, UniProt P80192). Briefly: Cell-free radiolabeled ATP kinase assay. The format is biochemical. The following applies: single concentration. The method in brief:
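MLK1 radiometric HotSpot assay: recombinant kinase and substrate at 25°C with ATP plus 33P-ATP at 10 μM final, 120 min, spotted on P81 paper and washed. Single-dose panel run at 0.1 μM; IC50 series for MLK1 spanned 0.002–1 μM in 2-fold steps. Read-out is % remaining activity versus DMSO.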

In a further series the test system is SOD1^G93A mutant rats. The following applies: late-stage SOD1^G93A mutant rats; ref Trias et al., 2016; cited from earlier work.
In series [12] the test system is CPA-treated motor neurons. Briefly: CPA-treated motor neurons, PKC/ABL inhibitors. It is filed as cell-based. The following applies: data not shown.
[13] abbreviates: CPA-treated SOD1^A4V motor neurons.
[14] abbreviates: CPA 10 μM + compound 0.5 μM, 4 h.

Chain of MLK3 (Q16584 whole entry): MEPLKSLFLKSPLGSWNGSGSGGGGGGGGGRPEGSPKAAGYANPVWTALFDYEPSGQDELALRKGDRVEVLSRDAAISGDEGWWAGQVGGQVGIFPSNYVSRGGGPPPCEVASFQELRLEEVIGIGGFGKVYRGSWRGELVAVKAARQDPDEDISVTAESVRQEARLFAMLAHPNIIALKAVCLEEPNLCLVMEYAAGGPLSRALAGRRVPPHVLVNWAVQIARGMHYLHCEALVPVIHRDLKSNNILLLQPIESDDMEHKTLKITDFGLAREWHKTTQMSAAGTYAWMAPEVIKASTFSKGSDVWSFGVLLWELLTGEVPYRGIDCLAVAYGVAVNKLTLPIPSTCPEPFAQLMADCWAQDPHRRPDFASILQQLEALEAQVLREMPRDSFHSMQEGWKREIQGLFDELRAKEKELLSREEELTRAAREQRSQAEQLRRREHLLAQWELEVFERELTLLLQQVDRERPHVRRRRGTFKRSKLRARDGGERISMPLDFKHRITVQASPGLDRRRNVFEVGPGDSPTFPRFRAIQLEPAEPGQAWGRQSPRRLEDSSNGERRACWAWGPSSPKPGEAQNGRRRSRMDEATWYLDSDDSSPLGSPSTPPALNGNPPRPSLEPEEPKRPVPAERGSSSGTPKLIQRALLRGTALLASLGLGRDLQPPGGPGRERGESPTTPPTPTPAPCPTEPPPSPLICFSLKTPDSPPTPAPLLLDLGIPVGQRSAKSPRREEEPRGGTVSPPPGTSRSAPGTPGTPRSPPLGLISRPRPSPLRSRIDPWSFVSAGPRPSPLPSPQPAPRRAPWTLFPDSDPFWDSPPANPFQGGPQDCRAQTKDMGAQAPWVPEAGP
Chain of HGK (Homo sapiens, UniProt O95819) (O95819 whole entry): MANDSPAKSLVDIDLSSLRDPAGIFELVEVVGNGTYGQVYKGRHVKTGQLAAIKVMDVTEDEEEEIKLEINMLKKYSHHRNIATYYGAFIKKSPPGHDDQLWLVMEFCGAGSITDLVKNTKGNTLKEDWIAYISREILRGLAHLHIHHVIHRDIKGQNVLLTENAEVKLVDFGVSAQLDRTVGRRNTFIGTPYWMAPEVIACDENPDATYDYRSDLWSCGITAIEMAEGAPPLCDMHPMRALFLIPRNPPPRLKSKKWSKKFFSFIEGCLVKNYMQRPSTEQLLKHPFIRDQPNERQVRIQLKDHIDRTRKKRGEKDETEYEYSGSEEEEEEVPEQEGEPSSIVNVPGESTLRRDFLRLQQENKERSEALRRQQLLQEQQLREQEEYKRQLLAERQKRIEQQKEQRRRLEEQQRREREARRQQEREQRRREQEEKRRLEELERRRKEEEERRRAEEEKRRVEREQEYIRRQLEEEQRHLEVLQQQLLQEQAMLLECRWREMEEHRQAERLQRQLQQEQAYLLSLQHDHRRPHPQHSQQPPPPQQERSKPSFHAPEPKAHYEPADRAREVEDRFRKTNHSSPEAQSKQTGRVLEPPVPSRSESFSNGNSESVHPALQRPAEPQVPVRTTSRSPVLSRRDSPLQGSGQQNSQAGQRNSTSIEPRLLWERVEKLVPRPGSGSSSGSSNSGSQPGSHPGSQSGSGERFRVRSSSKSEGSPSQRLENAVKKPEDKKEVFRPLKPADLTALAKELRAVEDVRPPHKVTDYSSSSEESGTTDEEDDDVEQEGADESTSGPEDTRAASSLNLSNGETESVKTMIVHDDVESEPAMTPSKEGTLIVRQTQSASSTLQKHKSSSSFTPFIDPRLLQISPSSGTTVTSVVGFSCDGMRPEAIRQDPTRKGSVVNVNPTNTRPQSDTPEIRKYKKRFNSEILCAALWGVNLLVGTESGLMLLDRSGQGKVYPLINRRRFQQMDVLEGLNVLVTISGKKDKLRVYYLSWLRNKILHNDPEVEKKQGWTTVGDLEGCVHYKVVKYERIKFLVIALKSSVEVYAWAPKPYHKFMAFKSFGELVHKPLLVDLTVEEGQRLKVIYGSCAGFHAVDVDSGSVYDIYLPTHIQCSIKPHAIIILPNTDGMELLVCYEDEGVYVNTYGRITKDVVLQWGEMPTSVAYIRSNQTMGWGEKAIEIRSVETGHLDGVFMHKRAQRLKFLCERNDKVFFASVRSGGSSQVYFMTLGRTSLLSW
Chain of MLK1 (P80192 whole entry): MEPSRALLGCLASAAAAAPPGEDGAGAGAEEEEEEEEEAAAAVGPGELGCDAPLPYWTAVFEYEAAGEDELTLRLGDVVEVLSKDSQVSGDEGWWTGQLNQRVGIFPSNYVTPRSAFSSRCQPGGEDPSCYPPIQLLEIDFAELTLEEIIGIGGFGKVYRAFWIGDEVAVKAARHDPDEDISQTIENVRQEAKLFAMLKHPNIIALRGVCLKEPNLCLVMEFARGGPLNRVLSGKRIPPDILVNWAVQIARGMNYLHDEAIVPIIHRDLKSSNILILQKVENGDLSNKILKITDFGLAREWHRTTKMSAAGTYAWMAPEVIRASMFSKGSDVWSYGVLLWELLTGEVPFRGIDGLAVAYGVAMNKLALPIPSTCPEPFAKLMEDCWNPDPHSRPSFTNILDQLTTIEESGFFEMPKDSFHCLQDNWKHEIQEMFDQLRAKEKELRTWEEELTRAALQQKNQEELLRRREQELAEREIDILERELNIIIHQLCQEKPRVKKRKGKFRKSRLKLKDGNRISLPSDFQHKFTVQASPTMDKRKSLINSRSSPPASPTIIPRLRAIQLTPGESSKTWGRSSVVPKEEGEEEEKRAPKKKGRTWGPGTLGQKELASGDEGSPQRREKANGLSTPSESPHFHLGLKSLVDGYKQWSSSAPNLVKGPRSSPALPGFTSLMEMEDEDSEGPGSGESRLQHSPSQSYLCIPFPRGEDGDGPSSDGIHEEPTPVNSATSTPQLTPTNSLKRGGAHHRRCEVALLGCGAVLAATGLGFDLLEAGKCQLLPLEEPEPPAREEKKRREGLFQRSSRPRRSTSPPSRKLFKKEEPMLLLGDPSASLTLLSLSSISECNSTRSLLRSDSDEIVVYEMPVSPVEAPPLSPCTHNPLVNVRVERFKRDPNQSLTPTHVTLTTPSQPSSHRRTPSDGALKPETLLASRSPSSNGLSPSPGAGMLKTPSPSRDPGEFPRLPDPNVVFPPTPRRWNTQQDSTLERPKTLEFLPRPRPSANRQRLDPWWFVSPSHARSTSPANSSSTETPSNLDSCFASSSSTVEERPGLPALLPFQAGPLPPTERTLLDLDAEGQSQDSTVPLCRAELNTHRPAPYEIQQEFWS

With `CCN(CC)CCNC(=O)c1c(C)[nH]c(/C=C2\C(=O)Nc3ccc(F)cc32)c1C` [sunitinib], the blood-brain barrier crossing entry in series [1] is on record as “does not readily cross the blood-brain barrier”. In series [2], the “protection of motor neurons from ER stress” value is “protect motor neurons from ER stress”.

Take `CN1CCN(Cc2ccc(-c3cnc4[nH]cc(-c5ccc6[nH]ccc6c5)c4c3)cc2)CC1` [compound 1, 3-(1H-Indol-5-yl)-5-(4-((4-methylpiperazin-1-yl)methyl)phenyl)-1H-pyrrolo[2,3-b]pyridine, reference compound]: in series [3], the “rescue of CPA toxicity / neuroprotection” value is “neuroprotective”. In addition, in [4] (CPA 33 μM, 72 h, CPA alone ~10%), the “maximum motor neuron survival compared to untreated controls” value was found to be 102%. The “concentration at which maximum efficacy (Emax) was observed” value in series [4] (setting [13]) is 1 µM. Besides, the “selectivity score (kinases with <20% activity remaining / total kinases assayed)” value in series [5] (similar conditions, based on data from ref Goodfellow et al. (2013)) is 0.36. The “effect on HIV-mediated microgliosis in the brain” value in series [6] (IP 10 mg/kg twice a day for 28 days) is recorded as “attenuate Human Immunodeficiency Virus (HIV)-mediated microgliosis”. Moreover, in series [6], the “tolerability over long-term dosing” value was “well-tolerated”. Besides, the “Brain AUC” value in series [7] (10 mg/kg IP) is listed as 1568 (±147.1) μg/L•h; in series [7] (10 mg/kg OG), 567.2 (±110.5) μg/L•h. In addition, the “Brain mean Cmax” value was 208.8 (±10.21) μg/kg in [7] (10 mg/kg IP) and 83.35 (±21.40) μg/kg in [7] (10 mg/kg OG). The Kp at 3 h amounted to 0.23 in series [7] (ip, 10 mg/kg) and 0.19 in [7] (oral, 10 mg/kg). The Cmax in series [7] (ip, 10 mg/kg) amounted to 972 ng/mL; in series [7] (po, 10 mg/kg) it was 476 ng/mL. Also, the IC50 against HGK [8] was 5.93 nM; against MLK3, 18.6 nM. The “inhibition of HGK activity” value with HGK [9] is over 99%. In addition, the “bioavailability (%F) as measured in the plasma” value in [10] is on record as 41. Moreover, the EC50 in [11] is 200 nM. The “JNK activation (phospho-JNK Thr183/Tyr185) compared to CPA alone” value in the series on JNK pathway (setting [14]) is listed as “significantly decreased JNK activation”. Also, in the series on JNK pathway (setting [14]), the “phosphorylation of MKK4 at Ser257” value is “attenuated the phosphorylation”.

In the case of `CN1CC2CCC(C1)N2Cc1ccc(-c2cnc3[nH]cc(-c4cccc5[nH]ncc45)c3c2)cc1` [12e, 4-(5-(4-((3-Methyl-3,8-diazabicyclo[3.2.1]octan-8-yl)methyl)phenyl)-1H-pyrrolo[2,3-b]pyridin-3-yl)-1H-indazole], the “neuroprotection in CPA survival assay” value in series [4] (setting [13]) is on record as “highly neuroprotective”. Moreover, the “inhibition of MLK1” value at MLK1 is “inability to inhibit MLK3 and MLK1”. Also, the “inhibition of HGK activity” value against HGK [8] (single concentration, cell-free) is “strongly inhibited HGK activity”. Further, the “effect on TNFα release at 0.5 μM” value in [11] (0.5 μM, LPS-stimulated N9 microglia) is “did not inhibit TNFα release”. Besides, in series [11] (LPS-stimulated N9 microglia), the “effect on TNFα levels” value is “did not significantly decrease TNFα levels”. For the same compound, the “activity at MLK3” value at MLK3 was “little activity at MLK3”.

`Cc1ccc(NC(=O)c2ccc(CN3CCN(C)CC3)cc2)cc1Nc1nc(-c2cccnc2)cs1` [masitinib]: in the series on SOD1^G93A mutant rats, the “effect on microgliosis and disease progression” value is “attenuate microgliosis and slow disease progression”.

Turning to `Nc1ncc(C(=O)NC2CN(C(=O)C3CC3)C2)c2ccc(-c3cccc(F)c3)nc12` [GNE-495], the “rescue of CPA toxicity / neuroprotection” value in series [3] was “neuroprotective”. Moreover, the “selectivity score (kinases with <20% activity remaining / total kinases assayed)” value in [5] (1 μM, cell-free, calculated from published data, ref Ndubaku et al., 2015) is on record as 0.01.

Turning to `OCCN1CCN(Cc2ccc(-c3cnc4[nH]cc(-c5cccc(Cl)c5)c4c3)cc2)CC1` [Prostetin/12k, 2-(4-(4-(3-(3-Chlorophenyl)-1H-pyrrolo[2,3-b]pyridin-5-yl)benzyl)piperazin-1-yl)ethan-1-ol], in [4] (setting [13]), the “concentration at which maximum efficacy (Emax) was observed” value is 0.5 µM. In addition, the EC50 in series [4] (Homo sapiens, Neuron, 72 h, read-out: EC50 in motor neuron survival assay) is 100 nM; in series [11], about 470 nM. Further, the results for the “Brain AUC” value in series [7] (10 mg/kg IP) and in series [7] (10 mg/kg OG) were 11570 (±1655) μg/L•h and 8429 (±1458) μg/L•h, respectively. For the same compound, the “Brain mean Cmax” value is recorded as 1162 (±91.99) μg/kg in [7] (10 mg/kg IP) and 658.9 (±257.7) μg/kg in series [7] (10 mg/kg OG). Besides, the “brain Cmax” value in series [7] (IP-injected animals, 10 mg/kg) was 1162 ng/g and 2.60 μM. Moreover, the Kp at 3 h was 3 in series [7] (ip, 10 mg/kg) and 3.3 in series [7] (oral, 10 mg/kg). Also, the Cmax in [7] (ip, 10 mg/kg) turned out to be 454 ng/mL; in series [7] (po, 10 mg/kg), 184 ng/mL. It took 0.3 nM to reach half-maximal inhibition against HGK [8] (IC50). In addition, the “concentrations that significantly attenuated TNFα release” value in [11] (LPS-stimulated N9 microglia) was at least 0.5 µM. Moreover, the “potency relative to compound 1 (fold less potent)” value in series [11] (suppression of TNFα release) was ~ 5 x. Also, the “activity at MLK3” value on MLK3 is recorded as “slightly decreased inhibition of MLK3”. Further, the “inhibition of JNK pathway components” value in the series on JNK pathway (Fig. S2) is on record as “effectively inhibit the same JNK pathway components as compound 1”.

Consider `COc1cc(Nc2c(C#N)cnc3cc(OCCCN4CCN(C)CC4)c(OC)cc23)c(Cl)cc1Cl` [bosutinib], for which the “protection of CPA-treated motor neurons” value in series [12] was “mildly protective”.

`CS(=O)(=O)O.Cn1cc(C2=C(c3cn(CCCSC(=N)N)c4ccccc34)C(=O)NC2=O)c2ccccc21` [Ro-318220 mesylate]: the “protection of CPA-treated motor neurons” value in series [12] is reported as “mildly protective”.
